Hits are enriched below; roughly 2% of the tested compounds scored in any of these assays.
CAL PDZ FP-1: CAL PDZ peptide-binding inhibitors, primary screen, biochemical, fluorescence polarization, Cer-tagged CAL PDZ, HTS. inhibition, % at 20 µM. 330,000 compounds, 0.02% hits. purified CAL PDZ, TMR-peptide fluorescence polarization, 1 h;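 active means highest replicate inhibition of at least 40%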;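 further: plate controls were DMSO neutral control wells for no effect and unlabeled competitor peptide control wells for full effect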
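Assay system – tagged CAL PDZ protein CerCALP, purified · Timing – 1 h at RT · Compound – single point, 20 µM · Measured by – fluorescence polarization from S- and P-plane intensities, G-factor corrected · Evaluation – inhibition from polarization loss · Probe or stimulus – TMR reporter peptide T*-PRC34 · Buffer or medium – pH 7.4 phosphate-saline buffer, reducing agent, detergent, IgG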
dFosB act-1: activators of delta FosB homodimer, primary screen, biochemical, fluorescence polarization, TAMRA-CDK5 oligo, single point; 340,000 compounds, 0.99% hits; activation, % at 25 µM; Protein FosB (Mus musculus), P13346; purified delta FosB; percent of positive-control signal above neutral wells;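 active means mean activation above about 17%, with every replicate also reaching it, limit read from the data, passing the limit was not always enough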
Target sequence (P13346 whole entry, looked up): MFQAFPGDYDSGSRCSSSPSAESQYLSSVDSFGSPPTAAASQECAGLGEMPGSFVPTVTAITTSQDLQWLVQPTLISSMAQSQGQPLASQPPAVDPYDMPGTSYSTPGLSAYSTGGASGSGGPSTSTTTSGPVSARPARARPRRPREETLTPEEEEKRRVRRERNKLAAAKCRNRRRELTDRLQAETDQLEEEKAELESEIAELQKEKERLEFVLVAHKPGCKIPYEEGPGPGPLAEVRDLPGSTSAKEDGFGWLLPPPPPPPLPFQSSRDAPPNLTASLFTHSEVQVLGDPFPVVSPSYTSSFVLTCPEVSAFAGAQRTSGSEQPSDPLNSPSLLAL
NTR1 ag: agonists of human NTR1, primary screen, imaging, U2OS cells, beta-arrestin-GFP, high content; AID 493036, 2011; NTR1-U2OS beta-arrestin-GFP spot imaging, agonist mode; Neurotensin receptor type 1 (Homo sapiens), P30989; 330,000 compounds, 0.17% hits; activation, % at 20 µM;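 active means activation at or above 40% of the spot to cytoplasm intensity ratio, with at least 20 cells analyzed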;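 further: 0% = DMSO without peptide and 100% = 100 nM NTR1 peptide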
PKA-R2B act: activators of PKA-R2B holoenzyme, primary screen, biochemical, fluorescence polarization, Cy5-IP20, human; cAMP-dependent protein kinase catalytic subunit beta (Homo sapiens) + cAMP-dependent …; PKA-R2B holoenzyme dissociation; R2B truncated from residue 108, S112A mutant; 0% DMSO only, 100% 113 µM cGMP; activation, % at 11.4 µM; 340,000 compounds, 0.079% hits;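 active means activation above a cutoff set at the mean over all compounds plus 3 SD, cut at about 18% in these data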;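 further: higher means more holoenzyme dissociation and a rise in polarization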
Target sequence (P31323 whole entry, looked up, other chains not shown, the tested form may be a part): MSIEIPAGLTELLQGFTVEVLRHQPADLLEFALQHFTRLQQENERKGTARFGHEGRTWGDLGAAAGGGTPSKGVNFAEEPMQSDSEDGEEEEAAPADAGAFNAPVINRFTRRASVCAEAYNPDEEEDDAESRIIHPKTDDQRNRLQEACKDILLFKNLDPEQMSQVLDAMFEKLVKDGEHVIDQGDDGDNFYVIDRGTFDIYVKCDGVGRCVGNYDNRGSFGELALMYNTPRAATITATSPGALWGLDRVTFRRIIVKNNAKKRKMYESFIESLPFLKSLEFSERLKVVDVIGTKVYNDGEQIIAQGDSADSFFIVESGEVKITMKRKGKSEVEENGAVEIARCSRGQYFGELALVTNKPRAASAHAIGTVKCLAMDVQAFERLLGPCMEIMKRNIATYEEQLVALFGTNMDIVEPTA
CAL PDZ FP-2: untagged CAL PDZ binding inhibitors, primary screen, biochemical, fluorescence polarization, HTS | Golgi-associated PDZ and coiled-coil motif-containing protein (Homo sapiens), Q9HD26 | 300,000 compounds, 0.92% hits | purified CAL PDZ, TMR-peptide fluorescence polarization, 1 h | AID 602252, 2012 | inhibition, % at 24.9 µM;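 active means mean inhibition of at least 30% with at least half of replicates also reaching 30%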;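 further: 0% = DMSO neutral control and 100% = excess unlabeled competitor peptide PRC23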
PKA-R1A act: activators of PKA-R1A holoenzyme, primary screen, biochemical, fluorescence polarization, Cy5-IP20, bovine R1A, mouse PKAc; cAMP-dependent protein kinase type I-alpha regulatory subunit (Bos taurus) + …; PKA-R1A dissociation; scaled: DMSO 0%, 113 µM cGMP 100%; activation, % at 11.4 µM; 340,000 compounds, 0.083% hits; AID 504707, 2011;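 active means percent activation above the mean of all tested compounds plus 3 SD, cut at about 19% in these data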;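 further: higher means more PKAc released from R1A so a rise in polarization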
dFosB act-2: activators of mouse delta FosB DNA binding, confirmation, biochemical, fluorescence polarization, TAMRA-CDK5 oligo, cherry-picked samples; purified delta FosB; normalised: neutral wells 0, positive control 100; activation, % at 24.9 µM; shares compounds with dFosB act-1; AID 588690, 2011; 2,400 tested, under 10 active;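 active means highest replicate activation at or above 34% and every replicate reaching that threshold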;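 further: higher polarization means more probe DNA bound by delta FosB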
Active calls of the source: *; . = no result given.

SMILES | CAL PDZ FP-1 | dFosB act-1 | NTR1 ag | PKA-R2B act | CAL PDZ FP-2 | PKA-R1A act | dFosB act-2
COc1cc(NC(=O)c2ccc(Cl)cc2)c(Cl)cc1NC(=O)c1cccnc1 | -2.0 | -0.7 | 2.2 | 1.0 | -3.7 | -9.0 | .
O=C(Nc1ccc(-n2ccc(C(F)(F)F)n2)cc1)Nc1cccc(Cl)c1 | -0.5 | 28.7* | 15.4 | -4.0 | -2.3 | -3.2 | 5.9
CN(CC(=O)Nc1ccc(Cl)c(C(F)(F)F)c1)C(=O)/C=C/c1cccs1 | -1.5 | 28.5* | -0.3 | -3.1 | 1.0 | 7.9 | 0.0
O=C(COC(=O)c1cccnc1Nc1ccccc1F)NCc1ccc2c(c1)OCO2 | 0.1 | 55.2* | 1.9 | -8.3 | 3.7 | -3.9 | 3.2
NC(=S)N=Nc1c(O)n(CCCl)c2ccccc12 | -0.2 | 1.6 | 1.6 | . | -7.3 | . | .
CN(C)c1nc(NCc2ccccc2)nc(N/N=C/c2ccc3c(c2)OCO3)n1 | -1.8 | 57.9* | 3.4 | -21.8 | 1.8 | -10.1 | 1.7
O=C(COC(=O)c1cc([N+](=O)[O-])ccc1NCc1ccccc1Cl)NCC(F)(F)F | -0.6 | 53.2* | 20.5 | -15.6 | -2.5 | 6.2 | 5.3
O=C(CSc1nnnn1-c1ccccc1)Nc1nsc(-c2ccc(Cl)cc2)n1 | 0.1 | 58.2* | 9.7 | 7.3 | 0.5 | -1.7 | 2.2
Cc1ccc(-c2cnc3c(c2)C(=O)N([C@H](C)CO)C[C@H](C)[C@@H](CN(C)Cc2ccccc2F)O3)cc1 | . | . | . | -4.8 | . | -14.3 | .
O=C(Cc1ccc(S(=O)(=O)N2CCCCC2)s1)Nc1ccc(F)cc1F | 0.4 | -4.6 | -0.8 | -0.3 | 5.5 | -0.8 | .
COc1ccc2cc(OCC(=O)NNC(=O)Nc3ccc(F)cc3)ccc2c1 | -1.6 | 21.2* | -0.5 | -4.2 | -2.7 | -12.0 | 0.4
O=C(Nc1ccc(S(=O)(=O)N2CCCCC2)cc1)C1CC(=O)N(c2ccc(Cl)cc2)C1 (centres undefined) | -2.1 | -1.1 | 3.7 | -12.0 | -2.6 | -0.4 | .
Cc1ccc(NC(=O)CSC2=C(C#N)C(c3ccc4c(c3)OCO4)CC(=O)N2)cc1C (centres undefined) | -0.3 | 46.5* | 2.9 | 6.3 | -3.3 | -5.5 | 2.8
NC(=O)CC(NC(=O)c1ccccc1)c1ccc(NCCOc2ccccc2)c([N+](=O)[O-])c1 (centres undefined) | 0.6 | 26.3* | -2.9 | -14.3 | -1.4 | -9.1 | 1.7
O=C(O)Cc1ccc(NC(=O)COc2ccc3ccccc3c2)cc1 | -0.5 | -0.8 | 0.2 | -6.1 | -5.4 | -6.3 | .
Cc1cc(NC(=O)CSc2nnc(NCc3ccccc3)s2)no1 | -1.9 | 21.5* | 0.3 | 3.2 | -3.4 | 6.8 | -0.3
Cc1ccc(Cl)cc1NC(=O)C(=O)N/N=C/c1ccc2c(c1)OCO2 | -0.8 | 39.9* | -0.6 | -0.9 | -2.6 | -14.4 | -1.4
O=C(CNC(=O)c1ccc(N2C(=O)c3ccccc3C2=O)cc1)OCC(=O)c1ccc(Cl)cc1 | -0.7 | 112.8* | 0.6 | -5.5 | 1.0 | -11.6 | 5.0
COc1ccccc1Nc1nnc(SCC(=O)Nc2cc(C)on2)s1 | 0.1 | -1.8 | -0.7 | 5.7 | -0.5 | -3.2 | .
COc1cc(C(=O)Nc2ccc(Oc3ncnc4sc(-c5ccccc5)cc34)cc2)cc(OC)c1OC | -0.8 | 68.2* | 1.3 | -1.2 | -5.2 | -8.7 | 5.7
Fc1ccc(Nc2nc(Oc3ccc4c(c3)OCO4)nc(N3CCOCC3)n2)c(F)c1 | -0.5 | 60.7* | 5.0 | -7.2 | -1.8 | 2.3 | -2.7
CC(=O)c1sc(NC(=O)CSCc2c(C)noc2C)nc1-c1ccccc1 | -1.4 | -10.3 | -1.4 | -6.5 | -8.4 | -4.3 | .
Cc1cc(C)c(C(=O)N2CCCC(CNS(=O)(=O)N(C)C)C2)o1 (centres undefined) | -0.9 | 6.1 | 0.0 | 11.0 | -2.6 | 3.7 | .
CC1CCCC(NC(=O)C2CC(=O)N(Cc3ccccc3)C2)C1C (centres undefined) | 1.9 | -5.8 | 0.5 | 6.3 | 8.0 | 6.6 | .
CCOCCCNc1nc(=S)[nH]c2cc(OC)c(OC)cc12 | -2.9 | -5.0 | 5.1 | -3.1 | -1.7 | -10.3 | .
SMILES | CAL PDZ FP-1 | dFosB act-1 | NTR1 ag | PKA-R2B act | CAL PDZ FP-2 | PKA-R1A act | dFosB act-2
NS(=O)(=O)c1ccc(CCNC(=O)c2ccc(Cn3c(=O)[nH]c4ccccc4c3=O)cc2)cc1 | -7.2 | 34.1* | 1.5 | 6.0 | -0.3 | -14.4 | -9.8
CCCCn1c(N)c(N(CC(C)C)C(=O)C2CCN(S(=O)(=O)c3ccc(OCC)cc3)CC2)c(=O)[nH]c1=O | -2.7 | 19.1* | 0.4 | -20.8 | -3.0 | -12.8 | 4.3
CC(=O)Oc1ccccc1C1=NN(C(=O)/C=C/c2ccccc2)C(c2ccccc2)C1 (centres undefined) | -1.5 | -10.9 | -0.4 | -3.5 | -2.2 | -1.3 | .
CC1CCCCC12NC(=O)N(CC(=O)N1CCN(C(=O)c3cccs3)CC1)C2=O (centres undefined) | 0.5 | 0.3 | -1.4 | 4.8 | 5.1 | 3.4 | .
Cc1ccc(NC(=O)Cn2nc([N+](=O)[O-])c(Br)c2C)cc1C | -1.8 | 49.2* | -0.6 | -10.0 | -1.8 | -3.8 | 1.4
CCOC(=O)c1[nH]c(C)c(/C(O)=C2\C(=O)C(=O)N(CCCN3CCOCC3)C2c2cccs2)c1C (centres undefined) | -1.3 | -9.5 | -0.4 | -1.2 | -0.7 | -13.6 | .
Cc1c(Cl)cccc1N1C(=O)CC(NNC(=O)c2ccc3c(c2)OCO3)C1=O (centres undefined) | -1.3 | -7.5 | 0.4 | 5.6 | . | -5.4 | .
COc1ccc(C(=O)Nc2ccc(Oc3ncnc4sc(-c5ccccc5)cc34)cc2)cc1OC | -0.9 | -6.7 | -1.0 | -4.4 | -3.7 | 1.4 | .
Cc1ccc(S(=O)(=O)N2CCN(C)CC2)cc1C | 0.2 | -3.9 | -0.2 | -4.7 | . | -6.5 | .
Cc1cc(NC(=O)c2ccc(Br)c([N+](=O)[O-])c2)no1 | -0.8 | 45.6* | -0.6 | -1.3 | . | 6.2 | 1.3
O=P(OCC1CCCO1)(OCC1CCCO1)OCC1CCCO1 (centres undefined) | 0.5 | 3.9 | . | -3.0 | -4.7 | 1.8 | .
O=C(Nc1cccc(Cl)c1)c1ccc2c(c1)SC1=NS(=O)(=O)CCN12 | -4.6 | 26.4* | . | 4.0 | 1.8 | 11.1 | -0.6
Cc1ccccc1CNC(=O)C1CCCN(c2nnc(C)c3c(C)n(-c4ccccc4)nc23)C1 (centres undefined) | -3.8 | 17.8* | 16.6 | -7.6 | -3.9 | -15.4 | -4.1
